This is one part of a sample in which hits are shown more often than they occur.
A1 apoptosis 2: compounds inhibiting A1, read as caspase activation | MEF A1-2A-BIM cells, caspase-Glo luminescence, 3 h; percent of clofoctol response, DMSO zero | caspase activation, % (test concentration not listed) | 24,000 tested, under 10 active; in the data active = caspase activation above about 5.9%
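system = A1-2A-BIM-expressing MEF cells | quantity = 2500 MEF cells/well | dosing = 50 nL compound per well, pinned | schedule = overnight cell settling, then 3 h compound exposure, 37 °C | signal = luminescence from DEVD-luciferin Caspase-Glo reagent, 1:1 in 50 mM HEPES, 1 h RT | read-out = Caspase-3/7 activation, seen as rise in luminescence signal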
T cruzi HTS: blocks T. cruzi growth inside host cells. activity score (inhibition), % at 5.01 µM. intracellular Trypanosoma cruzi in host cells, plate reader. AID 651903. 22,000 compounds, 4.9% hits; in the data active = activity score above about 55%;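 note: parasites and compound incubated about four days before reading; 0% = median of neutral control wells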
INS-1E ATP HTS: INS-1E beta cell protection from cytokine death. INS-1E cytokine-induced death, ATP luminescence, 48 h; normalised: neutral wells 0, positive control 100. protection from cytokine-induced ATP loss, % at 10 µM. 20,000 compounds, 0.1% hits;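 active = mean replicate protection from cytokine-induced ATP loss at least 50% and at least 75% of replicates each reaching 50%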
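Test system: INS-1E rat cells | Quantity: 8000 cells per well | Medium: Phenol-red-free RPMI with 5% fetal bovine serum | Reagent: Cytokine cocktail of IFN-γ, TNF-α and IL-1β | Doses: One compound concentration, pin transfer | Timing: 48 h co-treatment, 10 min post-lysis read | Technique: Luminescent ATP assay (CellTiter-Glo)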
An asterisk follows results filed as active.

Results for O=C(NO)c1ccc(C(=O)N/N=C/c2cc(O)ccc2[N+](=O)[O-])cc1 ?
A1 apoptosis 2: 0; T cruzi HTS: -4; INS-1E ATP HTS: 8

What do the screens show for `Cc1noc(C)c1S(=O)(=O)Nc1ccc2c(c1)C(=O)N([C@H](C)CO)C[C@H](C)[C@H](CN(C)Cc1ccc(Cl)c(Cl)c1)O2`?
A1 apoptosis 2: 0; T cruzi HTS: inconclusive; INS-1E ATP HTS: -15

How did [N-]=[N+]=Nc1ccc(C[C@H]2C(=O)O[C@@H](Cc3ccccc3)[C@H]3C=C(/C=C/C4CC4)CN32)cc1 do in these assays?
A1 apoptosis 2: 0

What do the screens show for `C[C@@H]1CN([C@@H](C)CO)C(=O)c2cccc(NC(=O)c3cnccn3)c2O[C@H]1CN(C)Cc1ccc(Oc2ccccc2)cc1`?
T cruzi HTS: 33; INS-1E ATP HTS: -30

Results for O=C(CCCCCCC(=O)Nc1ccccc1O)N/N=C/c1cccnc1Cl ?
T cruzi HTS: -6; INS-1E ATP HTS: 11

Results for C[C@@H]1CN([C@@H](C)CO)C(=O)c2cccc(NC(=O)Nc3ccc(C(F)(F)F)cc3)c2O[C@@H]1CN(C)Cc1ccc(-c2ccccc2)cc1 ?
T cruzi HTS: 65*; INS-1E ATP HTS: -86

Results for C[C@@H]1CN([C@H](C)CO)C(=O)Cc2cc(NS(=O)(=O)c3ccccc3)ccc2O[C@@H]1CN(C)Cc1ccc(-c2ccccc2)cc1 ?
A1 apoptosis 2: 2; T cruzi HTS: 71*; INS-1E ATP HTS: -26

How did C[C@H]1CN([C@@H](C)CO)C(=O)Cc2cc(NC(=O)C3CCCCC3)ccc2O[C@@H]1CN(C)Cc1ccc(-c2ccccc2)cc1 do in these assays?
T cruzi HTS: 60*; INS-1E ATP HTS: -39

Results for NC(=O)NCC#Cc1ccc2c(c1)[C@]1(C(=O)N2)[C@H](C(=O)Nc2nc3ccccc3s2)[C@H]2C(=O)O[C@H](c3ccccc3)[C@H](c3ccccc3)N2[C@@H]1c1ccccc1OCCO ?
A1 apoptosis 2: 0

How did C[C@@H]1CN([C@H](C)CO)C(=O)Cc2cc(NC(=O)Nc3ccc(C(F)(F)F)cc3)ccc2O[C@H]1CN(C)Cc1ccc2c(c1)OCO2 do in these assays?
A1 apoptosis 2: -1; T cruzi HTS: 8; INS-1E ATP HTS: 0

How did O=C(N/N=C/c1cccc(B(O)O)c1)c1ccccn1 do in these assays?
A1 apoptosis 2: -10; T cruzi HTS: -8; INS-1E ATP HTS: 4

How did O=C(CCCCCCC(=O)N/N=C/c1cccnc1)NO do in these assays?
A1 apoptosis 2: 0

What do the screens show for `C[C@@H]1CN([C@H](C)CO)C(=O)c2cccc(NC(=O)C3CC3)c2O[C@H]1CN(C)Cc1ccc(Oc2ccccc2)cc1`?
T cruzi HTS: 63*; INS-1E ATP HTS: -56

Results for O=C(NO)c1ccc(C(=O)N/N=C/c2ccccc2[N+](=O)[O-])cc1 ?
A1 apoptosis 2: 1; T cruzi HTS: -21; INS-1E ATP HTS: 18

How did CC(C)(C)OC(=O)N1CCC[C@H]1/C=N/NC(=O)CCCCCC(=O)NO do in these assays?
A1 apoptosis 2: 1

What do the screens show for `COC(=O)CCCCCCC(=O)N/N=C/c1ccc(C(F)(F)F)cc1`?
T cruzi HTS: -13; INS-1E ATP HTS: 14

How did COC(=O)CCCCCCC(=O)N/N=C/c1cc(OC)ccc1O do in these assays?
A1 apoptosis 2: -1; T cruzi HTS: -24; INS-1E ATP HTS: 10

How did C[C@@H]1CN([C@H](C)CO)C(=O)c2cccc(NC(=O)Nc3ccc(C(F)(F)F)cc3)c2O[C@@H]1CN(C)C(=O)NC1CCCCC1 do in these assays?
A1 apoptosis 2: 1; T cruzi HTS: 82*; INS-1E ATP HTS: -110

What do the screens show for `O=C(NCc1ccccc1)C1=C[C@@H](c2cccs2)C[C@@H](OCCCCO)O1`?
A1 apoptosis 2: 1

How did O=S(=O)(NC1CCN(Cc2cccc(OCCO)c2)CC1)c1cc(C(F)(F)F)ccc1Cl do in these assays?
A1 apoptosis 2: -1

Results for C[C@@H]1CCCCO[C@@H](CN(C)C(=O)Nc2ccc(F)cc2)[C@@H](C)CN([C@H](C)CO)C(=O)c2cc(NS(=O)(=O)c3ccc(Cl)cc3)ccc2O1 ?
A1 apoptosis 2: 0; T cruzi HTS: 65*; INS-1E ATP HTS: -6

How did Cc1cc(C(=O)Nc2cccc3c2O[C@H](CN(C)Cc2ccc(-c4ccccc4)cc2)[C@H](C)CN([C@@H](C)CO)C3=O)n(C)n1 do in these assays?
A1 apoptosis 2: 0; T cruzi HTS: -26; INS-1E ATP HTS: -23

Results for COc1ccc(NC(=O)Nc2ccc3c(c2)CC(=O)N([C@H](C)CO)C[C@@H](C)[C@@H](CN(C)Cc2ccc(-c4ccccc4)cc2)O3)cc1 ?
T cruzi HTS: 72*; INS-1E ATP HTS: -10

How did C[C@@H]1CN([C@@H](C)CO)C(=O)Cc2cc(NC(=O)Nc3ccc4c(c3)OCO4)ccc2O[C@@H]1CN(C)Cc1ccc(Oc2ccccc2)cc1 do in these assays?
T cruzi HTS: 65*; INS-1E ATP HTS: -22

How did C[C@@H]1CN([C@@H](C)CO)C(=O)c2cccc(NC(=O)Nc3ccc(C(F)(F)F)cc3)c2O[C@H]1CN(C)S(=O)(=O)c1ccc(F)cc1 do in these assays?
A1 apoptosis 2: 1; T cruzi HTS: 33; INS-1E ATP HTS: -7

How did C[C@H](CO)N1C[C@H](C)[C@H](CN(C)Cc2ccc(Oc3ccccc3)cc2)Oc2ccc(NC(=O)Cc3ccccc3)cc2CC1=O do in these assays?
A1 apoptosis 2: 1; T cruzi HTS: 54; INS-1E ATP HTS: -41

How did CC(C)(C)OC(=O)N1CCC[C@H]1/C=N/NC(=O)CCCCC(=O)NO do in these assays?
T cruzi HTS: -4; INS-1E ATP HTS: 2

What do the screens show for `C[C@@H]1CN([C@H](C)CO)C(=O)Cc2cc(N(C)C)ccc2O[C@H]1CN(C)Cc1ccc(C(F)(F)F)cc1`?
A1 apoptosis 2: 0; T cruzi HTS: 64*; INS-1E ATP HTS: 20

What do the screens show for `C[C@H](CO)N1C[C@H](C)[C@@H](CN(C)Cc2ccc(-c3ccccc3)cc2)Oc2ccc(NS(=O)(=O)c3cccs3)cc2CC1=O`?
A1 apoptosis 2: 0

What do the screens show for `C[C@H](CO)N1C[C@H](C)[C@H](CN(C)Cc2ccc(Cl)c(Cl)c2)Oc2c(NC(=O)C3CCCCC3)cccc2C1=O`?
T cruzi HTS: 14; INS-1E ATP HTS: -41

Results for C[C@@H]1CN([C@@H](C)CO)C(=O)Cc2cc(NS(=O)(=O)c3ccccc3)ccc2O[C@@H]1CN(C)Cc1ccc(C(F)(F)F)cc1 ?
A1 apoptosis 2: 0; T cruzi HTS: -7; INS-1E ATP HTS: 5

How did C[C@H]1CN([C@@H](C)CO)C(=O)Cc2cc(NC(=O)C3CCCCC3)ccc2O[C@@H]1CN(C)Cc1ccc2c(c1)OCO2 do in these assays?
T cruzi HTS: 66*; INS-1E ATP HTS: -11

How did C[C@H]1CN([C@@H](C)CO)C(=O)Cc2cc(N(C)C)ccc2O[C@@H]1CN(C)Cc1ccc(Cl)c(Cl)c1 do in these assays?
T cruzi HTS: 72*; INS-1E ATP HTS: -8

What do the screens show for `O=C(CCCCCC(=O)N/N=C/c1ccc(OCCO)cc1)NO`?
A1 apoptosis 2: 1
